Experimental data taken from ChEMBL document CHEMBL1141958, “Toll-like receptor 2 antagonists. Part 1: preliminary SAR investigation of novel synthetic phospholipids” (Bioorg Med Chem Lett, 2005).

Key:
Toll-like receptor 2 [1] = molecular target: T1, Toll-like receptor 2 (Homo sapiens, UniProt O60603); assay: Antagonistic potency at TLR2 expressed in HEK293 cells; assay type: functional, cell-based
Toll-like receptor 4 = Toll-like receptor 4 (Homo sapiens, UniProt O00206); assay: Antagonistic potency at human TLR4 expressed in HEK293 cells; assay type: functional, cell-based
Chain of Toll-like receptor 4 (O00206 whole entry): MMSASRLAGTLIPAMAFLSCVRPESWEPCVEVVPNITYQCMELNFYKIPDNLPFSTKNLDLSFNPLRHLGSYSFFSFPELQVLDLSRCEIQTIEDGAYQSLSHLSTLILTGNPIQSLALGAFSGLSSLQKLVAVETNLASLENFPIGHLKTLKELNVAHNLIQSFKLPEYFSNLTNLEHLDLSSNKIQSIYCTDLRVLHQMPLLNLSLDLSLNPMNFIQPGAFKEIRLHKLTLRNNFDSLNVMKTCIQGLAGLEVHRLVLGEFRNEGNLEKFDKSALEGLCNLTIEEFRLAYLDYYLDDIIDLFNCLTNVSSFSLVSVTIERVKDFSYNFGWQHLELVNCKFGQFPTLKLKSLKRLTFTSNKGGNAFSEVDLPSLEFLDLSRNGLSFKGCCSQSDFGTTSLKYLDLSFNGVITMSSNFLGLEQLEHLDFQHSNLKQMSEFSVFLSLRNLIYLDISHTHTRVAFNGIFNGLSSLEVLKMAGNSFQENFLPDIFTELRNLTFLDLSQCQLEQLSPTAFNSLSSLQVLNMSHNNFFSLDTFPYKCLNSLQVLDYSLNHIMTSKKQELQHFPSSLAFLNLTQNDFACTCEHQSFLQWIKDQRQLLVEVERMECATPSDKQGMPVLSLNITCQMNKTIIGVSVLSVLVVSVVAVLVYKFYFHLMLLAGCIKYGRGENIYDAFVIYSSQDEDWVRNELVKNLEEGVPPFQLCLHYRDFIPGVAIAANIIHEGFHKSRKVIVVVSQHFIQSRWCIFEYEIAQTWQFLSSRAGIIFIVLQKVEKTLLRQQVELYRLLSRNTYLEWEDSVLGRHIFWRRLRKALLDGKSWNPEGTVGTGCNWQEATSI

Toll-like receptor 2 [2] = molecular target: T1, Toll-like receptor 2; assay: Antagonistic activity at TLR in human PBMC; assay type: functional
Procedure, shortened: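 PBMCs purified from heparinized blood of healthy human donors, seeded at 50,000 cells per well. Pam3CysSK4 (50 ng/ml) added together with compound at 30, 10, 3, 1, 0.3, 0.1 and 0.03 µM; 6 h at 37 °C. Supernatants collected by centrifugation, stored at -20 °C, TNFα measured by ELISA.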

T1 sequence (O60603 whole entry): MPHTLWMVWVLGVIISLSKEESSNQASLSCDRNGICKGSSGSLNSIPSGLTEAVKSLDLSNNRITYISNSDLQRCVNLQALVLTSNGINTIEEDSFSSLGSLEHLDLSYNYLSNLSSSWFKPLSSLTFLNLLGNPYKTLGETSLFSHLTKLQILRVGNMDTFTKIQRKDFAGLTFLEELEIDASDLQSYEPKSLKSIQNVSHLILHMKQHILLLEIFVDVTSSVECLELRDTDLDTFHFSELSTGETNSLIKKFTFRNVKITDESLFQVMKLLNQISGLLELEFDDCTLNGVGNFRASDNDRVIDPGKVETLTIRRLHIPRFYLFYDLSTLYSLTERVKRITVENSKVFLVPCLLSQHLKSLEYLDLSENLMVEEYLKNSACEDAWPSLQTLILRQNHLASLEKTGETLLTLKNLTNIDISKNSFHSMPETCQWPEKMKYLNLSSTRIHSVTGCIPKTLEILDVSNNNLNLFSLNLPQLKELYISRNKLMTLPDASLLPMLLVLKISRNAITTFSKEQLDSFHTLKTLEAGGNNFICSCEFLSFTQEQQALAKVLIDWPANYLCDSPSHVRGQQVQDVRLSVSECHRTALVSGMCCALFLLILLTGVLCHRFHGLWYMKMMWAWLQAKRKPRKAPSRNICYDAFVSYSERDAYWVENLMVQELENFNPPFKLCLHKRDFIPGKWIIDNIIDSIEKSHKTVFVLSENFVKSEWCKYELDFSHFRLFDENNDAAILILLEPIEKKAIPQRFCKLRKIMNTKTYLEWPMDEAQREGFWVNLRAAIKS

SMILES	IC50 (Toll-like receptor 2 [1])	IC50 (Toll-like receptor 4)	IC50 (Toll-like receptor 2 [2])
CCCCCCCCCCCCCC(=O)O[C@H](COCC[C@@H](CCCCCCC)OC(=O)CCCCCCCCCCC)COP(=O)(O)OCCNC(=O)C(Cc1ccc(O)cc1)C(=O)O (some centres undefined)	1.25 µM		
CCCCCCCCCCCCCC(=O)N[C@H](COCC[C@H](CCCCCCC)OC(=O)CCCCCCCCCCC)COP(=O)(O)OCCNC(=O)C(Cc1ccc(O)cc1)C(=O)O (some centres undefined)	6.46 µM	0.16 µM	
CCCCCCCCCCCCCC(=O)N[C@H](COCC[C@@H](CCCCCCC)OC(=O)CCCCCCCCCCC)COP(=O)(O)OCCNC(=O)C(Cc1ccc(O)cc1)C(=O)O (some centres undefined)	3.07 µM	0.35 µM	1.6 µM
CCCCCCCCCCCCCC(=O)N[C@H](COCC[C@@H](CCCCCCC)OC(=O)CCCCCCCCCCC)COP(=O)(O)OCCNC(=O)CCc1ccc(O)cc1	2.15 µM		
CCCCCCCCCCCCCC(=O)N[C@H](COCC[C@@H](CCCCCCC)NC(=O)CCCCCCCCCCC)COP(=O)(O)OCCNC(=O)C(Cc1ccc(O)cc1)C(=O)O (some centres undefined)	5.2 µM		

Next, values leading:

IC50 (Toll-like receptor 2 [1])	IC50 (Toll-like receptor 4)	IC50 (Toll-like receptor 2 [2])	SMILES
0.9 µM			CCCCCCCCCCCCCC(=O)N[C@@H](COP(=O)(O)OCCNC(=O)C(Cc1ccc(O)cc1)C(=O)O)C(=O)NCC[C@@H](CCCCCCC)OC(=O)CCCCCCCCCCC (some centres undefined)
6.9 µM	0.08 µM		CCCCCCCCCCCCCC(=O)N[C@@H](COCC[C@H](CCCCCCC)OC(=O)CCCCCCCCCCC)COP(=O)(O)OCCNC(=O)C(Cc1ccc(O)cc1)C(=O)O (some centres undefined)
22 µM	0.25 µM		CCCCCCCCCCCCCC(=O)N[C@@H](COCC[C@@H](CCCCCCC)OC(=O)CCCCCCCCCCC)COP(=O)(O)OCCNC(=O)C(Cc1ccc(O)cc1)C(=O)O (some centres undefined)
0.95 µM			CCCCCCCCCCCCCC(=O)N[C@@H](COP(=O)(O)OCCNC(=O)C(Cc1ccc(O)cc1)C(=O)O)C(=O)OCC[C@@H](CCCCCCC)OC(=O)CCCCCCCCCCC (some centres undefined)
